Experimental findings from ChEMBL document CHEMBL1127424, “7-azetidinylquinolones as antibacterial agents. 2. Synthesis and biological activity of 7-(2,3-disubstituted-1-azetidinyl)-4-oxoquinoline- and -1,8-naphthyridine-3-carboxylic acids. Properties and structure-activity relationships of quinolones with an azetidine moiety” (J Med Chem, 1994) are described below.

The nature of data set [1]: Measured ionization constant (pKa). Type of data set: physicochemical. The following applies: read-out: pKa1. The gist of the method: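 Spectrophotometric titration at 20 ± 1 °C, 0.1 M ionic strength, pH varied with H2SO4 or NaOH made up in the compound stock. Absorbance followed at compound-specific wavelengths chosen from 200–400 nm scans. pKa1 and pKa2 taken as the inflection points of the two-step absorbance vs pH curve.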

The test system of another data set is Escherichia coli. The data set is described as follows: In vitro minimum inhibitory concentration for Escherichia coli ATCC 10799. The data set is classed as functional. An outline of the steps: (§1)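 Serial 2-fold agar dilution in Mueller Hinton medium, run alongside a reference quinolone. Inoculum adjusted to 10⁸ cfu/mL; compound range 0.007–16 μg/mL.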
For another data set, the system named is Morganella morganii. As to the kind of experiment: In vitro minimum inhibitory concentration for Morganella morganii ATCC 8019. Type of data set: functional. The gist of the method: as §1
The next data set has as its system Proteus vulgaris. The data set is described as follows: In vitro minimum inhibitory concentration for Proteus vulgaris ATCC 8427. Type of data set: functional. An outline of the steps:
as §1

Another data set has as its system Bacillus subtilis. The data set is described as follows: In vitro minimum inhibitory concentration for Bacillus subtilis ATCC 6633. Type of data set: functional. An outline of the steps:
as §1

A further data set relates to Klebsiella pneumoniae. As to the kind of experiment: In vitro minimum inhibitory concentration to inhibit Klebsiella pneumoniae ATCC 10031. The data set is classed as functional. The gist of the method: as §1
Data set [2] deals with Staphylococcus epidermidis. The data set is described as follows: In vitro minimum inhibitory concentration for Staphylococcus epidermidis ATCC 155-1. Type of data set: functional. The gist of the method:
as §1

The subject of another data set is Bacillus cereus. The data set is described as follows: In vitro minimum inhibitory concentration for Bacillus cereus ATCC 11778. The data set is classed as functional. The gist of the method: as §1
For another data set, the system named is Enterococcus faecalis. As to the kind of experiment: In vitro minimum inhibitory concentration for Streptococcus faecalis ATCC 10541. The data set is classed as functional. The gist of the method: as §1
A further data set relates to Pseudomonas aeruginosa. The data set is described as follows: In vitro minimum inhibitory concentration for Pseudomonas aeruginosa ATCC 10145. The data set is classed as functional. An outline of the steps: as §1
In a further data set the test system is Staphylococcus aureus. The data set is described as follows: In vitro minimum inhibitory concentration for Staphylococcus aureus ATCC 25178. Type of data set: functional. The gist of the method: as §1
Data set [3] is described as follows: HPLC capacity factor (k'). Type of data set: ADME. The gist of the method:
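Ion-pair reversed-phase HPLC on ODS-2 (10 μm) at 45 °C. Mobile phase: 10 mM sodium heptanesulfonate plus 50 mM KH2PO4 (pH 3.5)–methanol 45:55, 1 mL/min. Samples at 100 μg/mL in DMF, injected in duplicate, UV 280 nm. k' = (tR − t0)/t0.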

For the next data set, the system named is Enterobacter cloacae. As to the kind of experiment: In vitro minimum inhibitory concentration for Enterobacter cloacae ATCC 23355. The data set is classed as functional.

Converted amounts (≈) assume the structure as drawn.

For the compound `CC[N+](C)(C)C1CN(c2cc3c(cc2F)c(=O)c(C(=O)O)cn3C2CC2)C1`, the pKa in data set [1] was found to be 6.46.

On to `C[C@H]1[C@H](N)CN1c1c(F)cc2c(=O)c(C(=O)O)cn(CCF)c2c1F`, for which the MIC came out at 0.12 µg/mL (≈ 0.338 µM) in the data set on Escherichia coli; 0.06 µg/mL (≈ 0.169 µM) with Morganella morganii; 0.5 µg/mL (≈ 1.41 µM) with Proteus vulgaris; 0.12 µg/mL (≈ 0.338 µM) against Bacillus subtilis; 0.03 µg/mL (≈ 0.0844 µM) against Klebsiella pneumoniae; 0.5 µg/mL (≈ 1.41 µM) in [2]. In addition, the MIC in the data set on Bacillus cereus was 0.5 µg/mL (≈ 1.41 µM); with Enterococcus faecalis, 2 µg/mL (≈ 5.63 µM); against Pseudomonas aeruginosa, 1 µg/mL (≈ 2.81 µM); in the data set on Staphylococcus aureus, 0.5 µg/mL (≈ 1.41 µM); against Enterobacter cloacae, 0.12 µg/mL (≈ 0.338 µM). Further, the “Log k'” value in [3] was -0.1024.

With `C[C@H]1[C@H](N)CN1c1c(F)cc2c(=O)c3c(=O)[nH]sc3n(C3CC3)c2c1F`, the minimal inhibitory concentration (MIC) with Escherichia coli is 0.12 µg/mL (≈ 0.317 µM); in the data set with Morganella morganii, 0.06 µg/mL (≈ 0.159 µM); in the data set with Proteus vulgaris, 0.12 µg/mL (≈ 0.317 µM); in the data set on Bacillus subtilis, 0.06 µg/mL (≈ 0.159 µM); against Klebsiella pneumoniae, 0.03 µg/mL (≈ 0.0793 µM); in data set [2] it was 0.12 µg/mL (≈ 0.317 µM). For the same compound, the minimal inhibitory concentration (MIC) was determined as 0.06 µg/mL (≈ 0.159 µM) against Bacillus cereus; 0.25 µg/mL (≈ 0.661 µM) in the data set with Enterococcus faecalis; 1 µg/mL (≈ 2.64 µM) in the data set on Pseudomonas aeruginosa; 0.12 µg/mL (≈ 0.317 µM) against Staphylococcus aureus; 0.03 µg/mL (≈ 0.0793 µM) in the data set on Enterobacter cloacae. In [3], the “Log k'” value was 0.1134.

With `CCn1cc(C(=O)O)c(=O)c2cc(F)c(N3C[C@@H](N)[C@@H]3C)nc21`, the minimal inhibitory concentration (MIC) is 0.25 µg/mL (≈ 0.78 µM) in the data set on Escherichia coli; 0.25 µg/mL (≈ 0.78 µM) against Morganella morganii; 0.5 µg/mL (≈ 1.56 µM) against Proteus vulgaris; 0.12 µg/mL (≈ 0.375 µM) in the data set with Bacillus subtilis; 0.12 µg/mL (≈ 0.375 µM) with Klebsiella pneumoniae; 0.5 µg/mL (≈ 1.56 µM) in data set [2]. For the same compound, the MIC with Bacillus cereus was determined as 0.5 µg/mL (≈ 1.56 µM); in the data set on Enterococcus faecalis it was 2 µg/mL (≈ 6.24 µM); in the data set on Pseudomonas aeruginosa it was 2 µg/mL (≈ 6.24 µM); against Staphylococcus aureus, 0.5 µg/mL (≈ 1.56 µM); against Enterobacter cloacae, 0.12 µg/mL (≈ 0.375 µM). For the same compound, in data set [3], the “Log k'” value is recorded as -0.1061.

With `C[C@H]1[C@H](N)CN1c1cc2c(cc1F)c(=O)c(C(=O)O)cn2C(C)(C)C`, the MIC in the data set on Escherichia coli amounted to 0.25 µg/mL (≈ 0.72 µM); in the data set with Morganella morganii it was 0.25 µg/mL (≈ 0.72 µM); against Proteus vulgaris, 0.25 µg/mL (≈ 0.72 µM); against Bacillus subtilis, 0.06 µg/mL (≈ 0.173 µM); in the data set with Klebsiella pneumoniae it was 0.015 µg/mL (≈ 0.0432 µM); in data set [2], 0.25 µg/mL (≈ 0.72 µM). The minimum inhibitory concentration (MIC) is 0.25 µg/mL (≈ 0.72 µM) against Bacillus cereus; 0.5 µg/mL (≈ 1.44 µM) against Enterococcus faecalis; 2 µg/mL (≈ 5.76 µM) in the data set with Pseudomonas aeruginosa; 0.25 µg/mL (≈ 0.72 µM) in the data set with Staphylococcus aureus; 0.12 µg/mL (≈ 0.345 µM) in the data set with Enterobacter cloacae. In addition, in [3], the “Log k'” value is listed as 0.1399.

For the compound `C[C@H]1[C@H](N)CN1c1c(F)cc2c(=O)c(C(=O)O)cn(CCF)c2c1Cl`, the MIC in the data set on Escherichia coli amounted to 0.03 µg/mL (≈ 0.0807 µM); in the data set with Morganella morganii, 0.03 µg/mL (≈ 0.0807 µM); in the data set with Proteus vulgaris it was 0.25 µg/mL (≈ 0.672 µM); with Bacillus subtilis it was 0.06 µg/mL (≈ 0.161 µM); against Klebsiella pneumoniae it was 0.03 µg/mL (≈ 0.0807 µM); in data set [2] it was 0.12 µg/mL (≈ 0.323 µM). Also, the MIC in the data set with Bacillus cereus turned out to be 0.25 µg/mL (≈ 0.672 µM); against Enterococcus faecalis, 0.5 µg/mL (≈ 1.34 µM); against Pseudomonas aeruginosa, 1 µg/mL (≈ 2.69 µM); with Staphylococcus aureus, 0.12 µg/mL (≈ 0.323 µM); in the data set with Enterobacter cloacae, 0.03 µg/mL (≈ 0.0807 µM). Also, the “Log k'” value in data set [3] was determined as 0.0166.

On to `C[C@H]1[C@@H](O)CN1c1c(F)cc2c(=O)c(C(=O)O)cn(C3CC3)c2c1F`, for which the minimal inhibitory concentration (MIC) against Escherichia coli was found to be 0.5 µg/mL (≈ 1.43 µM); against Morganella morganii it was 0.5 µg/mL (≈ 1.43 µM); with Proteus vulgaris, 0.25 µg/mL (≈ 0.714 µM); against Bacillus subtilis it was 0.015 µg/mL (≈ 0.0428 µM); in the data set on Klebsiella pneumoniae, 0.015 µg/mL (≈ 0.0428 µM); in [2] it was 0.25 µg/mL (≈ 0.714 µM). The MIC against Bacillus cereus is 0.25 µg/mL (≈ 0.714 µM); in the data set on Enterococcus faecalis, 2 µg/mL (≈ 5.71 µM); in the data set with Pseudomonas aeruginosa, 8 µg/mL (≈ 22.8 µM); with Staphylococcus aureus, 0.25 µg/mL (≈ 0.714 µM); against Enterobacter cloacae, 0.25 µg/mL (≈ 0.714 µM). Further, in [3], the “Log k'” value was 0.462.

Turning to `CC1([N+](C)(C)C)CN(c2c(F)cc3c(=O)c(C(=O)O)cn(C4CC4)c3c2F)C1`, the pKa in [1] amounted to 6.03.

`CC1(C)[C@@H](N)CN1c1nc2c(cc1F)c(=O)c(C(=O)O)cn2C1CC1`: the MIC against Escherichia coli is 0.25 µg/mL (≈ 0.722 µM); against Morganella morganii it was 0.25 µg/mL (≈ 0.722 µM); with Proteus vulgaris, 0.5 µg/mL (≈ 1.44 µM); with Bacillus subtilis, 0.06 µg/mL (≈ 0.173 µM); in the data set on Klebsiella pneumoniae, 0.06 µg/mL (≈ 0.173 µM); in data set [2], 0.12 µg/mL (≈ 0.346 µM). The MIC amounted to 0.06 µg/mL (≈ 0.173 µM) in the data set with Bacillus cereus; 2 µg/mL (≈ 5.77 µM) with Enterococcus faecalis; 2 µg/mL (≈ 5.77 µM) with Pseudomonas aeruginosa; 0.12 µg/mL (≈ 0.346 µM) against Staphylococcus aureus; 0.12 µg/mL (≈ 0.346 µM) against Enterobacter cloacae. For the same compound, the “Log k'” value in data set [3] was -0.0223.

As for `C[C@H]1[C@H](N)CN1c1c(F)cc2c(=O)c(C(=O)O)cn3c2c1SCC3`, the minimum inhibitory concentration (MIC) came out at 0.5 µg/mL (≈ 1.43 µM) against Escherichia coli; 0.25 µg/mL (≈ 0.716 µM) in the data set with Morganella morganii; 1 µg/mL (≈ 2.86 µM) against Proteus vulgaris; 0.25 µg/mL (≈ 0.716 µM) against Bacillus subtilis; 0.25 µg/mL (≈ 0.716 µM) in the data set on Klebsiella pneumoniae; 0.5 µg/mL (≈ 1.43 µM) in data set [2]. For the same compound, the MIC was determined as 1 µg/mL (≈ 2.86 µM) in the data set with Bacillus cereus; 8 µg/mL (≈ 22.9 µM) in the data set with Enterococcus faecalis; 2 µg/mL (≈ 5.72 µM) with Pseudomonas aeruginosa; 1 µg/mL (≈ 2.86 µM) with Staphylococcus aureus; 0.25 µg/mL (≈ 0.716 µM) against Enterobacter cloacae. Also, the “Log k'” value in data set [3] is listed as -0.1195.

The MIC is the lowest concentration found to suppress growth.
